How the values were obtained:
[1] = test system: HEK 293T cells transfected with the empty vector; experiment: [125I]Ang-; format: binding, Human
[2] = test system: HEK 293T cells transfected with the empty vector (mock); experiment: [3H]arachidonic acid; format: cell-based, Human; settings: Ang-(1-7) during 15 min, 37 °C
In short: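 They were washed with DMEM containing 2% BSA, then exposed to test peptide at 37 °C for the stated times. Supernatant radioactivity was counted, and total cellular radioactivity came from cells solubilized in 1 mol/L NaOH. Fractional release (% of total) was expressed as percent of unstimulated control (100%), mean ± SEM.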

[3] = test system: rabbit aortic smooth muscle cells; settings: cited from earlier work
rat renal cortex = settings: cited from earlier work
[4] = test system: endothelial progenitor cells; settings: cells from sham or infarcted rodents; cited from earlier work
megalin = settings: scavenger receptor megalin; cited from earlier work

With Angiotensin-(1-7) [Ang-(1-7)] the “Ang-(1-7) binding” value ([1]; 0.5 nmol/L [125I]Ang-(1-7), 4°C, 60 min) was “undetectable”, the total binding ([1]; 0.5 nmol/L [125I]Ang-(1-7), 4°C, 60 min, mean ± SEM) was 480±68 cpm and the nonspecific binding ([1]; in the presence of 10 μmol/L unlabeled Ang-(1-7), mean ± SEM) was 395±87 cpm. The “[3H]AA release, mock cells” value [2] was “no changes in [^3H]AA release”, the “Ang-(1-7) response in releasing AA from tissue lipids and stimulating 6-keto-prostaglandin F1α production” value [3] was “decrease in Ang-(1-7) response” and the “Ang-(1-7) response, phosphatidylcholine biosynthesis” value (rat renal cortex) was “decrease in Ang-(1-7) response”. The “Ang-(1-7)-induced proliferation of endothelial progenitor cells, responsiveness” value [4] was “attenuation in responsiveness” and the “binding and internalization by megalin” value (megalin) was “binds and internalizes Ang-(1-7)”.

— PMC3141282 (Hypertension, 2011)
